Results: ChEMBL document CHEMBL1146360, “Benzoic acid and pyridine derivatives as inhibitors of Trypanosoma cruzi trans-sialidase” (Bioorg Med Chem, 2007)
pIC50: −log10 of the molar value.

Key:
[1] = test system: Trypanosoma cruzi; experiment: Inhibition of Trypanosoma cruzi recombinant Trans-sialidase at 0.4 mM
Method in brief: (§1)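 Recombinant His-tagged TcTS was expressed in E. coli with IPTG induction at 18 °C, then purified by metal-affinity and anion-exchange chromatography. Enzyme (0.33 mg/mL stock) and inhibitor were preincubated 10 min at 25 °C in 20 mM Tris-HCl pH 7.5. The reaction was started with MuNANA (1 mM stock) and methylumbelliferone release read continuously for 10 min at 25 °C (ex 322/em 448 nm). Percentage activity is the mean of ≥3 independent runs. I50 was fitted as V=100%/{1+([I]/I50)^s}.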

[2] = test system: Trypanosoma cruzi; conditions: at 1 mM;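 further: measured against recombinant trans-sialidase from Trypanosoma cruzi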
[3] = Inhibition of Trypanosoma cruzi recombinant Trans-sialidase; conditions: read-out: I50; method in brief: as §1
[4] = test system: Trypanosoma cruzi; experiment: Inhibition of Trypanosoma cruzi recombinant Trans-sialidase at 0.5 mM; method in brief: as §1
[5] = test system: Trypanosoma cruzi; experiment: Apparent activation of Trypanosoma cruzi recombinant Trans-sialidase; conditions: concentration not given here; method in brief: as §1

inhibition [2]	SMILES	further results
	NC(N)=Nc1cc(C(=O)O)ccc1SCc1ccccc1	inhibition [1]: 43%
0%	O=C(CN1CCOCC1)Nc1ccc(C(=O)O)cc1	
25%	CS(=O)(=O)Nc1ccc(C(=O)O)nc1	
16%	CC(=O)Nc1ccc(C(=O)O)cc1CCO	
	CC(=O)Nc1cc(C(=O)O)ccc1N1CCOCC1	pIC50 [3]: 3.24
	NC(N)=Nc1cc(C(=O)O)ccc1NC(=O)Cc1ccccc1	inhibition [4]: 54%
	NCC(=O)Nc1cc(C(=O)O)ccc1SCc1ccccc1	pIC50 [3]: 3.00
9%	NC(N)=Nc1cc(C(=O)O)ccc1NCc1ccccc1	
17%	CS(=O)(=O)Nc1ccc(C(=O)O)cc1C(O)CN (stereo unspecified)	
25%	CC(=O)Nc1ccc(C(=O)O)cc1CCN	
17%	CC(=O)Nc1ccc(C(=O)O)cc1CC(O)CO (stereo in doubt; 31)	
0%	CC(=O)Nc1c(CCO)cc(C(=O)O)cc1N=C(N)N	
0%	NC(N)=Nc1cc(C(=O)O)cc(CCO)c1N	
	CC(=O)Nc1ccc(C(=O)O)nc1N	pIC50 [3]: 3.36
0%	CC(=O)Nc1ccc(C(=O)O)cc1CC(N)=O	
	Nc1cc(C(=O)O)ccc1SCc1ccccc1	pIC50 [3]: 3.15
	Nc1cc(C(=O)O)ccc1NCc1cccnc1	pIC50 [3]: 3.13
	Nc1cc(C(=O)O)ccc1NC(=O)Cc1ccccc1	pIC50 [3]: 2.92
22%	CC(=O)Nc1ccc(C(=O)O)nc1	
14%	CC(=O)Nc1cnc(C(=O)O)cc1N	
	CC(=O)Nc1ccc(C(=O)O)cc1CO	pIC50 [3]: 3.27
46%	CS(=O)(=O)Nc1c(/C=N/O)cc(C(=O)O)cc1N=C(N)N	
	N=C(N)Nc1cc(CCN)cc(C(=O)O)c1	inhibition [5]: -19%
11%	CS(=O)(=O)Nc1c(CO)cc(C(=O)O)cc1N=C(N)N	
29%	C[S+]([O-])Nc1ccc(C(=O)O)cc1N=C(N)N (stereo unspecified)	
	CNC(=O)c1ccc(C(=O)O)cc1NC(=N)N	pIC50 [3]: 3.12
0%	CC(=O)Nc1ccc(C(=O)O)cc1	
	CC(=S)Nc1ccc(C(=O)O)nc1	pIC50 [3]: 3.27
0%	CC(=O)Nc1ccc(C(=O)O)cc1CC(O)CO (stereo in doubt; 32)	

SMILES	inhibition [2]	further results
N=C(N)Nc1cc(/C=N/O)cc(C(=O)O)c1	35%	
CC(=O)Nc1ccc(C(=O)O)cc1/C=N/O	24%	
